High-throughput results from PubChem.
TRPC6 activator: mouse TRPC6 channel activators, primary screen, cell-based, HEK293, membrane potential dye; Short transient receptor potential channel 6 (Mus musculus), Q61143; HEK293-TRPC6 membrane potential dye fluorescence; stronger effect = higher value; B-score at 10 µM; 0.13% of 310,000 active;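 active means B-score of the integrated fluorescence ratio above library mean plus 3 SD, and starting fluorescence ratio within library mean plus 5 SD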;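 further: higher score means more depolarization so channel activation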
Target sequence (Q61143 whole entry, looked up): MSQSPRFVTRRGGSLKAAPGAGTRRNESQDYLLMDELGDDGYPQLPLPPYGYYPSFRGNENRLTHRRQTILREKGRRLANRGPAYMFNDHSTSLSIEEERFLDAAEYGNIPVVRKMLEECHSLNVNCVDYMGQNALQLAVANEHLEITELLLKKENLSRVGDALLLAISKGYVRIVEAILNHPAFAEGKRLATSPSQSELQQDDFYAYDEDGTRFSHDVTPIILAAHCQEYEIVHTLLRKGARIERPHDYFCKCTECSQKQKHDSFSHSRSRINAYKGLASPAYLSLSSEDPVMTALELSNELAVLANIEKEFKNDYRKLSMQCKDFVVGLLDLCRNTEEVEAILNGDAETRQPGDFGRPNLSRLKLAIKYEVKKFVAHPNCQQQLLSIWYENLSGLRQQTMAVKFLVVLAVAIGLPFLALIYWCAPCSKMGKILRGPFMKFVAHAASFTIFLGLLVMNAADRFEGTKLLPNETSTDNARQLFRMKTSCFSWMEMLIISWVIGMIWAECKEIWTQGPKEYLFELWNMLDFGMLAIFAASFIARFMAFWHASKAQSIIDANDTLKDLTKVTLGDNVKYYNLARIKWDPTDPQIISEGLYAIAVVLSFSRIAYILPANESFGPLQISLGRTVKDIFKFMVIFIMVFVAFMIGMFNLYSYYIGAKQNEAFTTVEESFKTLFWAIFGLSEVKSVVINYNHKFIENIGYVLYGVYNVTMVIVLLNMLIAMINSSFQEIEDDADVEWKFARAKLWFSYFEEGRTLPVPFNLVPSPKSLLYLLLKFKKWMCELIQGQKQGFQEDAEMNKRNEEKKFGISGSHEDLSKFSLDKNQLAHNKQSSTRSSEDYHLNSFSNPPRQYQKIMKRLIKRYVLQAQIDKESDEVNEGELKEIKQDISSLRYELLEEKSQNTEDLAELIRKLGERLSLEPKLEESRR
TRPC4 act: activators of mouse TRPC4 channel, primary screen, Fluo4 calcium, HEK293 TRPC4beta/mu-opioid cells. Short transient receptor potential channel 4 (Mus musculus), Q9QUQ5. Fluo4 calcium fluorescence; stronger effect = higher value. 0.49% of 310,000 active. B-score at 10 µM. AID 2237, 2010;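 active means B-score above 5 SD of library B-scores, and initial fluorescence ratio not above library mean plus 5 SD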;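 further: positive B-score marks a calcium rise read as TRPC4 activation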
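Incubation: 45 min room-temperature Fluo4 loading, 110 s read / System: HEK293 cells stably co-expressing mouse TRPC4beta and mu-opioid receptor / Signal: Fluo4 fluorescence, kinetic / Control set: buffer (low) and maximal DAMGO (high) / Measure: integrated baseline-normalised fluorescence ratio, converted to per-well B score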
TRPC4 inh: inhibitors of mouse TRPC4 channel, primary screen, Fluo4 calcium, HEK293 TRPC4beta/mu-opioid cells; DAMGO-evoked Fluo4 calcium flux; stronger effect = lower value; B-score at 10 µM; 0.39% of 300,000 active;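 active means B-score over 3 SD under the library average, no early fluorescence shift, positive overall ratio signal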
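test system = HEK293 cells with stable TRPC4beta plus mu-opioid receptor expression | detection = Fluo4 Ca2+ flux fluorescence | read-out = integrated fluorescence ratio relative to baseline, converted to per-well B score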
TRPC6 inhibitor: mouse TRPC6 channel inhibitors, primary screen, cell-based, HEK293, membrane potential dye; ACh-evoked depolarization; stronger effect = lower value; B-score at 10 µM; 1.1% of 310,000 active;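 active means B-score under library mean minus 3 SD, initial fluorescence not abnormally high, positive integrated signal ratio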;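 further: B-score derived from integrated fluorescence ratio over the kinetic read; more negative B-score means stronger inhibition of depolarization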
TRPC4 potent: positive allosteric modulators of TRPC4, primary screen, cell-based, mouse TRPC4beta, HEK293 mu-opioid, Fluo-4 calcium; Short transient receptor potential channel 4 (Mus musculus), Q9QUQ5; 0.42% of 310,000 active; DAMGO EC20, Fluo-4 Ca2+ flux; stronger effect = higher value; B-score at 10 µM;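 active means B-score of calcium response area above 5 SD of library B-scores, with initial fluorescence ratio within 5 SD of library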;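 further: B-score of integrated fluorescence ratio over time as area under calcium response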
TRPC4 spec 2: mouse TRPC4 off-target activity of TRPC6 inhibitors, second screen | shares compounds with TRPC6 inhibitor | HEK293 TRPC4/MOR, membrane potential dye fluorescence; channel activated by saturating DAMGO dose | inhibition, % at 10 µM | 42% of 920 active | AID 2776;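 active means compounds whose fluorescence signal differed from control wells by over 3 SD, either direction, in both duplicate plates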
TRPC4 spec: mouse TRPC4 modulation by TRPC6 hits, confirmation, selectivity assay for TRPC6 inhibitor project, cell-based, HEK293 TRPC4/mu-opioid, membrane potential dye; shares compounds with TRPC6 inhibitor; membrane potential fluorescence; activity change, negative = inhibition, % at 10 µM; 61% of 920 active; AID 2777, 2010;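 active means rise or fall in signal beyond 3 SD of buffer-only wells in both replicate plates, either sign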;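 further: integrated kinetic ratio of fluorescence range over baseline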
HEK293 MPD ctr 2-1: nonspecific membrane potential effects, parental HEK293, confirmation, counter-screen for TRPC6 inhibitor project, cell-based, second counter screen | signal change vs control, % at 10 µM | 31% of 920 active | shares compounds with TRPC6 inhibitor | parental HEK293 membrane potential dye fluorescence; maximal acetylcholine challenge after compound addition;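 active means membrane potential signal moving either way by over 3 SD of the maximum-effect control, in both duplicate plates, meaning non-specific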
HEK293 MPD ctr-1: membrane potential modulation in parental HEK293, confirmation, counter-screen for TRPC6 inhibitor project, cell-based; shares compounds with TRPC6 inhibitor; AID 2780, 2010; membrane potential signal change, % at 10 µM; parental HEK293 membrane potential dye fluorescence; 60% of 920 active;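 active means membrane potential signal shifting up or down by more than 3 SD of buffer-only wells, on both duplicate plates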
HEK293 MPD ctr-2: parental HEK293 membrane potential modulation, confirmation, counter-screen for TRPC6 modulator project, cell-based. 51% of 2,400 active. membrane potential dye fluorescence. AID 488924, 2010. membrane potential signal change, % at 10 µM. shares compounds with TRPC6 inhibitor;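 active means membrane potential signal moves up or down beyond 5 SD from buffer-only wells, on both duplicate plates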
HEK293 MPD ctr 2-2: second check of TRPC6 modulator effects in parental HEK293 cells; 14% of 2,400 active; shares compounds with TRPC6 inhibitor; AID 488926; membrane potential dye fluorescence; after compound, maximal acetylcholine stimulation; inhibition, % at 10 µM;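 active means membrane potential signal drops by more than 5 SD from the mean control signal, in both duplicate plates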;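 further: plate controls were acetylcholine ECmax control wells for no effect and buffer only wells for full effect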
TRPC4 ctr mod: TRPC4 modulation by TRPC6 hit compounds, confirmation, selectivity assay for TRPC6 modulator project, cell-based, HEK293 TRPC4/mu-opioid, membrane potential dye, mouse | 69% of 2,400 active | shares compounds with TRPC6 inhibitor | percent change from control (negative = decrease, positive = increase), % at 10 µM | AID 488927, 2010 | membrane potential fluorescence;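 active means membrane potential signal moved up or down beyond 5 SD of buffer control wells, in both duplicate plates, actives on both sides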;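 further: plate controls were assay buffer wells for no effect and DAMGO maximal-effect wells for full effect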
TRPC4/MOR inh 2: second selectivity test of TRPC6 modulators against mouse TRPC4. shares compounds with TRPC6 inhibitor. HEK293 TRPC4/mu-opioid, membrane potential dye fluorescence; stimulated with maximal-effect DAMGO. inhibition, % at 10 µM. 55% of 2,400 active;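 active means drop in membrane potential signal beyond 5 SD of the control wells in both duplicate plates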;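 further: TRPC4 counter screen for TRPC6 hits run under conditions tuned for TRPC6 not TRPC4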
TRPC6 inh conf: mouse TRPC6 channel inhibitors, confirmation, HEK293 cells, membrane potential dye, duplicate; ACh-evoked depolarization; 43% of 3,300 active; inhibition, % at 10 µM; shares compounds with TRPC6 inhibitor;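 active means fluorescence ratio falls more than 5 SD below the full-stimulation control mean, in both duplicate runs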;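 further: integrated fluorescence ratio of peak minus minimum over baseline after agonist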
TRPC6 act confirm: mouse TRPC6 channel activators, confirmation, HEK293 cells, membrane potential dye, duplicate | 11% of 2,800 active | activation, % at 10 µM | shares compounds with TRPC6 inhibitor | HEK293-TRPC6 membrane potential dye fluorescence, FDSS;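 active means ratio signal rise beyond 5 SD above unstimulated control wells' mean, seen in both duplicate runs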;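 further: plate controls were buffer EC0 wells for no effect and acetylcholine ECmax response for full effect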
* = called active by the depositor; i = inactive; . = no result shown. Shown are actives, neighbours in structure and some others; about 2.3% of the full set was active somewhere.

SMILES | TRPC6 activator | TRPC4 act | TRPC4 inh | TRPC6 inhibitor | TRPC4 potent | HEK293 MPD ctr-2 | HEK293 MPD ctr 2-2 | TRPC4 ctr mod | TRPC4/MOR inh 2 | TRPC6 inh conf | TRPC6 act confirm | others
COc1ccc(NS(=O)(=O)c2cc(NC(=O)[C@@H](NC(=O)c3ccccc3)C(C)C)ccc2C)cc1 | i | i | i | i | i | . | . | . | . | . | .
CC(C)CC(NC(=O)C(CO)NC(=O)C1CCC(=O)N1)C(N)=O (stereo not given) | i | i | i | i | i | . | . | . | . | . | .
CCN(CC)CCNC(=O)c1ccc2c(=O)n(C3CCCC3)c(=S)[nH]c2c1 | i | i | i | -6.8* | i | . | . | . | . | i | i | TRPC4 spec 2=i;TRPC4 spec=i;HEK293 MPD ctr 2-1=i;HEK293 MPD ctr-1=i
NC(=O)c1ccccc1NC(=O)c1ccccc1Cl | i | i | i | i | i | . | . | . | . | . | .
CCN(CC)CCCNC1=C(Cl)C(=O)c2ccccc2C1=O | i | i | i | -6.2* | i | -180%* | i | -30%* | 47%* | 50%* | i
CCOC(=O)CCCCCN1C(=O)c2cccc3cccc(c23)C1=O | i | i | i | i | i | . | . | . | . | . | .
COc1cc(CN(C2CCCCC2C)S(=O)(=O)c2ccc(S(=O)(=O)NC3CC3)cc2)cc(OC)c1OC (stereo not given) | i | i | i | i | i | . | . | . | . | . | .
O=C(c1cccc(C(F)(F)F)c1)C1CCCN(Cc2cccn2-c2ccccn2)C1 (stereo not given) | i | i | -5* | -7.5* | i | . | . | . | . | 57%* | i | TRPC4 spec 2=35%*;TRPC4 spec=18%*;HEK293 MPD ctr 2-1=i;HEK293 MPD ctr-1=14%*
O=C(NNS(=O)(=O)c1ccc2ccccc2c1)C1CCN(Cc2ccccc2)CC1 | i | i | i | -18* | i | . | . | . | . | 83%* | . | TRPC4 spec 2=i;TRPC4 spec=4.8%*;HEK293 MPD ctr 2-1=0.0%*;HEK293 MPD ctr-1=5.2%*
Cc1c(Cc2ccccc2)c(NCCN(C)C)n2c(nc3ccccc32)c1C#N | i | i | i | -6* | i | i | i | i | 54%* | i | i
CC1=C/C(=C\C=C(C#N)C#N)N(C)c2ccccc21 | i | i | i | i | i | . | . | . | . | . | .
Cc1cc(-n2c(C)cc(C(=O)CSc3ccc4c(c3)OCCO4)c2C)no1 | i | i | i | i | i | . | . | . | . | . | .
COC(=O)c1ccc(N2CCc3ccccc32)c([N+](=O)[O-])c1 | i | i | i | -5.3* | i | i | i | -16%* | 40%* | i | i
O=C(COC(=O)c1ccc(S(=O)(=O)Nc2ccccc2)cc1)NCCC1=CCCCC1 | i | i | i | i | i | . | . | . | . | . | .
O=C(CCN=C1NS(=O)(=O)c2ccccc21)OCc1cccc(Cl)c1 | i | i | i | i | i | . | . | . | . | . | .
Cc1sc2ncnc(SCC(=O)N3CCCC(C(F)(F)F)C3)c2c1C (stereo not given) | i | i | i | i | i | . | . | . | . | . | .
Cc1ncc(CN=Cc2ccc(Cl)cc2)c(N)n1 | i | i | i | i | i | . | . | . | . | . | .
COc1cc2[nH]c(=O)n(CCCCCC(=O)N3CC=C(c4ccccc4)CC3)c(=O)c2cc1OC | i | i | i | i | i | . | . | . | . | . | .
CC(C)(C)Nc1c2ccccc2nc2ccccc12 | i | i | i | -8.9* | i | -202%* | i | -34%* | 87%* | 53%* | i
CCOC(=O)c1cnc2ccc(C)cc2c1NCCN1CCOCC1 | i | i | i | -5.1* | i | i | i | 15%* | 34%* | 42%* | i
O=C(CNC(=O)c1ccccc1)OCCCOC(=O)CNC(=O)c1ccccc1 | i | i | i | i | i | . | . | . | . | . | .
O=C(O)c1ccccc1N/N=C/c1cc(Br)cc(Br)c1O | i | i | -9* | -6.5* | i | i | i | -11%* | 74%* | i | i
CCOC(=O)C1=NN(C(=O)c2ccc(OC)cc2)C(O)(c2ccc(Cl)cc2)C1 (stereo not given) | 17* | 70* | i | i | i | 344%* | i | 76%* | i | . | 209%*
